Results as given in ChEMBL document CHEMBL2311453, “Tetrahydropyrroloquinolinone type dual inhibitors of aromatase/aldosterone synthase as a novel strategy for breast cancer patients with elevated cardiovascular risks” (J Med Chem, 2013).

Assays:
[1] = tested on: V79MZh; assay: Selectivity factor, ratio of IC50 for human CYP11B1 to IC50 for human CYP11B2 expressed in hamster V79MZh cells; type: cell-based
In short: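 SF calculated as IC50(CYP11B1)/IC50(CYP11B2). Both IC50s come from V79MZh hamster fibroblasts expressing the human enzyme, with [1,2-³H]-11-deoxycorticosterone at 100 nM as substrate.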

[2] = target: T1, Cytochrome P450 11B2, mitochondrial (Homo sapiens, UniProt P19099); assay: Inhibition of human CYP11B2 expressed in hamster V79MZh cells using [1,2-3H]-11-deoxy-corticosterone as substrate; type: cell-based
T1 sequence (P19099 whole entry): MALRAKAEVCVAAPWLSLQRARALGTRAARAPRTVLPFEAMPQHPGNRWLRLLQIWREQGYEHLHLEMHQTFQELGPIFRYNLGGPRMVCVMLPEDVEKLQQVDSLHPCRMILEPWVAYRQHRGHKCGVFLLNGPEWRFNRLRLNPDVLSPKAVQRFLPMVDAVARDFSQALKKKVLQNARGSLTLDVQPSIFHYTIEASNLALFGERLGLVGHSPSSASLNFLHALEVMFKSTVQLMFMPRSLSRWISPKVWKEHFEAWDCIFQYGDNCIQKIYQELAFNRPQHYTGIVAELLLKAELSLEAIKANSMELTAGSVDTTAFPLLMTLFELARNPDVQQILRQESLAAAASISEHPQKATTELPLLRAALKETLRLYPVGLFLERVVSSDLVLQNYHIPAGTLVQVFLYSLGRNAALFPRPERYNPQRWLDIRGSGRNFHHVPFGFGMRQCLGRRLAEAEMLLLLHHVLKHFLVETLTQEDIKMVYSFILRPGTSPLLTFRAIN
In short: (§1)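 V79MZh hamster fibroblasts stably expressing human CYP11B1 or CYP11B2, incubated with [1,2-³H]-11-deoxycorticosterone (100 nM) and inhibitor at varying concentrations. IC50 taken as mean of at least three experiments (relative SD under 25%).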

[3] = target: T2, Cytochrome P450 11B1, mitochondrial (Homo sapiens, UniProt P15538); assay: Inhibition of human CYP11B1 expressed in hamster V79MZh cells using [1,2-3H]-11-deoxy-corticosterone as substrate; type: cell-based; in short: as §1
T2 sequence (P15538 whole entry): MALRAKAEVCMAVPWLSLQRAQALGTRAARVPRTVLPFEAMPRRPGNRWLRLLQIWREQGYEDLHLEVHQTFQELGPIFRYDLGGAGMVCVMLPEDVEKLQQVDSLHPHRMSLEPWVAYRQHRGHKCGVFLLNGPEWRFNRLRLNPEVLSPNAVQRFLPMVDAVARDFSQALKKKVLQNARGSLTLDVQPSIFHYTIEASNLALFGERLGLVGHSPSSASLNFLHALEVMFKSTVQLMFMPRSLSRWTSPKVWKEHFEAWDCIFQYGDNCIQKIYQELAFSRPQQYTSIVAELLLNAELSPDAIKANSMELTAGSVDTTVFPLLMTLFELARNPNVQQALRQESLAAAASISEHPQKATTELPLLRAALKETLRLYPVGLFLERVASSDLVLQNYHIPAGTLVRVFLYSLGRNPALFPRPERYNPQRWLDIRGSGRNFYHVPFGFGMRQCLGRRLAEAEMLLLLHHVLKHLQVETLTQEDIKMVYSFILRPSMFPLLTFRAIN

[4] = target: T3, Aromatase (Homo sapiens, UniProt P11511); assay: Inhibition of human CYP19 using [1beta-3H]androstenedione as substrate by 3H2O method
T3 sequence (P11511 whole entry): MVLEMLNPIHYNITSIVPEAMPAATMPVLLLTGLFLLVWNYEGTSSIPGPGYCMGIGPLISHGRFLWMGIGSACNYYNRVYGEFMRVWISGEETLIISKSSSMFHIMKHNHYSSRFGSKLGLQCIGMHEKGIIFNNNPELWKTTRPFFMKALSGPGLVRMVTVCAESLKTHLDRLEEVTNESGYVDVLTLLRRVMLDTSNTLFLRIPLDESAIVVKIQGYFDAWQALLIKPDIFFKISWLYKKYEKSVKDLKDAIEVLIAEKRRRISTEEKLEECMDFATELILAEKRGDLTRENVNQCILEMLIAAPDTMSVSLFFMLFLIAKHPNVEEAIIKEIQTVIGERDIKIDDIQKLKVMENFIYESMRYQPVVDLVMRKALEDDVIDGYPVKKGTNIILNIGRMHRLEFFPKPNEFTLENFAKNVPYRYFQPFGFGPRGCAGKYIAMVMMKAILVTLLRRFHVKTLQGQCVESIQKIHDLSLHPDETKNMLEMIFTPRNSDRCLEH

[5] = target: T4, CYP17 (Homo sapiens, UniProt P05093); assay: Inhibition of human CYP17 expressed in Escherichia coli using progesterone as substrate at 2 uM; details: probe progesterone
T4 sequence (P05093 whole entry): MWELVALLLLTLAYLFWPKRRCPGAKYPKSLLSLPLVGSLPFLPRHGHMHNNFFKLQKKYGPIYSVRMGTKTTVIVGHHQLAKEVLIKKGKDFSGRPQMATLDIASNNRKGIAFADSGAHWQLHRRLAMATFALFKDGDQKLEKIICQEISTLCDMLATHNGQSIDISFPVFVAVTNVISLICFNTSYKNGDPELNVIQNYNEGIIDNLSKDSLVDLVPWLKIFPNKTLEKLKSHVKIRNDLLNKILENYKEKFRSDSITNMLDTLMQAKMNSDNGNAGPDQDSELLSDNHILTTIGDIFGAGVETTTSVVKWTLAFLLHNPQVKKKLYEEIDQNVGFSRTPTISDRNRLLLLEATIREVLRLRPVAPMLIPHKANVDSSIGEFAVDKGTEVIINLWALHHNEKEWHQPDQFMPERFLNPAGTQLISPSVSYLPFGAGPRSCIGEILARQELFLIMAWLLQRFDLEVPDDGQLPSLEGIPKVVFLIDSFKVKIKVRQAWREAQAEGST
In short: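 Enzyme source was the 90000g sediment of E. coli coexpressing human CYP17 and cytochrome P450 reductase. Progesterone substrate at 25 μM, NADPH cofactor, inhibitor at 2 μM. Percent inhibition is the mean of at least two experiments (SD under 10%).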

IC50 [2] [nM] | IC50 [3] [nM] | IC50 [4] [nM] | inhibition at 2 µM [5] [%] | SMILES | Ratio IC50 [1]
74 | 140 | 1500 |  | CC(c1ccncc1)c1cc2c3c(c1)CCN3C(=O)CC2 (stereo not given) | 1.9
85 | 745 | 105 | 43 | O=C1CCc2cc(C(O)(c3ccccc3)c3ccncc3)cc3c2N1CC3 (stereo not given) | 8.8
52 | 810 | 124 | 53 | COc1ccc(C(c2ccncc2)c2cc3c4c(c2)CCN4C(=O)CC3)cc1 (stereo in doubt; 3k) [listing 1 of 2 here] | 
1420 | 2620 |  | 7 | N#Cc1ccc(C(c2ccc(C#N)cc2)n2cncn2)cc1 [LETROZOLE] | 
46 | 1690 | 273 |  | COc1ccc(C(c2ccncc2)c2cc3c4c(c2)CCN4C(=O)CC3)cc1 (single isomer, unassigned; (+)) [listing 2 of 2 here] | 
390 | 5400 | 880 |  | O=C1CCc2cc(C(c3ccccc3)c3ccncc3)cc3c2N1CC3 (stereo not given) | 14
750 | 1420 | 889 |  | CC(C)C(c1ccncc1)c1cc2c3c(c1)CCN3C(=O)CC2 (stereo not given) | 1.9
1290 | > 5000 | 74 |  | O=C1CCc2cc(C(c3ccncc3)C3CCCCC3)cc3c2N1CC3 (stereo not given) | > 4

The remaining lines, values behind:

SMILES | IC50 [2] [nM] | IC50 [3] [nM] | IC50 [4] [nM] | inhibition at 2 µM [5] [%] | Ratio IC50 [1]
O=C1CCc2cc(C(c3ccc(F)cc3)c3cccnc3)cc3c2N1CC3 (stereo not given) | 587 | 78 | 140 |  | 0.1
Cc1cccc(C(c2cccnc2)c2cc3c4c(c2)CCN4C(=O)CC3)c1 (stereo not given) | > 5000 | 1220 | > 5000 |  | < 0.2
COc1ccc(C(c2ccncc2)c2cc3c4c(c2)CCN4C(=O)CC3)cc1 (single isomer, unassigned; (+)) [listing 1 of 2 here] |  |  |  |  | 37
O=C1CCc2cc(C(c3ccncc3)c3ccc(Cl)cc3)cc3c2N1CC3 (stereo not given) | 32 | 92 | 55 | 60 | 2.9
O=C1CCc2cc(C(c3ccncc3)c3cccc(Cl)c3)cc3c2N1CC3 (stereo not given) | 51 | 646 | 19 | 58 | 13
O=C1CCc2cc(C(c3cccnc3)c3cccc(Cl)c3)cc3c2N1CC3 (stereo not given) | > 5000 | 36 | 1350 |  | < 0.1
O=C1CCc2cc(C(O)c3cccnc3)cc3c2N1CC3 (stereo not given) | > 5000 | 750 | > 5000 |  | < 0.1
COc1ccc(C(c2ccncc2)c2cc3c4c(c2)CCN4C(=O)CC3)cc1 (single isomer, unassigned; (-)) [listing 1 of 2 here] |  |  |  |  | 6.9
N#Cc1ccc(C2CCCc3cncn32)cc1 (stereo not given) [FADROZOLE] |  |  |  | < 3 | 
C=C(c1ccncc1)c1cc2c3c(c1)CCN3C(=O)CC2 | 96 | 1230 | 565 | 17 | 13
COc1ccccc1C(c1cccnc1)c1cc2c3c(c1)CCN3C(=O)CC2 (stereo not given) | > 5000 | 2270 | 3660 |  | < 0.3
O=C1CCc2cc(C(c3ccncc3)c3cc(C(F)(F)F)cc(C(F)(F)F)c3)cc3c2N1CC3 (stereo not given) | 1580 | > 5000 | 246 |  | > 3
COc1ccc(C(c2ccncc2)c2cc3c4c(c2)CCN4C(=O)CC3)cc1 (stereo in doubt; 3k) [listing 2 of 2 here] |  |  |  |  | 16
O=C1CCc2cc(C(c3ccncc3)c3cccc(F)c3)cc3c2N1CC3 (stereo not given) | 88 | 532 | 74 |  | 6
O=C1CCc2cc(C(c3ccccc3)c3cccnc3)cc3c2N1CC3 (stereo not given) | 132 | 68 | 2130 |  | 0.5
COc1ccc(C(c2ccncc2)c2cc3c4c(c2)CCN4C(=O)CC3)cc1 (single isomer, unassigned; (-)) [listing 2 of 2 here] | 74 | 511 | 92 |  | 
